The compounds below were run on Rattus norvegicus (assay: Analgesic activity in rat at 25 mg/kg, po after 60 mins by radiant heat tail flick method relative to control). Details: 1 h.
Format: functional
Procedure, shortened: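 Rats, six per group, were dosed orally at 25 mg/kg. Analgesia was measured at 60 min by the radiant heat tail flick method and expressed as percentage analgesia. Animals were kept on a 12/12 h light/dark cycle with free access to water and standard pellet diet.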

Row | Structure (SMILES) | inhibition in vivo at 25 mg/kg
1 | CC(=O)N1N=C(c2ccc(F)cc2)CC1c1cn(-c2ccccc2)nc1-c1cccc([N+](=O)[O-])c1 (stereo not given) | 109%
2 | COc1ccc(-c2nn(-c3ccccc3)cc2C2CC(c3ccc(F)cc3)=NN2C(C)=O)cc1 (stereo not given) | 66%
3 | CC(=O)N1N=C(c2ccc(F)cc2)CC1c1cn(-c2ccccc2)nc1-c1ccc(F)cc1 (stereo not given) | 43%
4 | CC(=O)N1N=C(c2ccc(F)cc2)CC1c1cn(-c2ccccc2)nc1-c1ccc(C)cc1 (stereo not given) | 110%
5 | CC(=O)N1N=C(c2ccc(F)cc2)CC1c1cn(-c2ccccc2)nc1-c1ccc(Cl)cc1 (stereo not given) | 44%
6 | Fc1ccc(C2=NN(c3ccccc3)C(c3cn(-c4ccccc4)nc3-c3ccccc3)C2)cc1 (stereo not given) | 35%
7 | O=[N+]([O-])c1cccc(-c2nn(-c3ccccc3)cc2C2CC(c3ccc(F)cc3)=NN2c2ccccc2)c1 (stereo not given) | 108%
8 | Cc1ccc(-c2nn(-c3ccccc3)cc2C2CC(c3ccc(F)cc3)=NN2c2ccccc2)cc1 (stereo not given) | 110%
9 | COc1ccc(-c2nn(-c3ccccc3)cc2C2CC(c3ccc(F)cc3)=NN2c2ccccc2)cc1 (stereo not given) | 66%
10 | CC(=O)Oc1ccccc1C(=O)O [ASPIRIN] | 119%
11 | CC(=O)N1N=C(c2ccc(F)cc2)CC1c1cn(-c2ccccc2)nc1-c1ccccc1 (stereo not given) | 35%
12 | CC(=O)N1N=C(c2ccc(F)cc2)CC1c1cn(-c2ccccc2)nc1-c1ccc(Br)cc1 (stereo not given) | 71%
13 | Fc1ccc(C2=NN(c3ccccc3)C(c3cn(-c4ccccc4)nc3-c3ccc(Br)cc3)C2)cc1 (stereo not given) | 71%
14 | Fc1ccc(C2=NN(c3ccccc3)C(c3cn(-c4ccccc4)nc3-c3ccc(Cl)cc3)C2)cc1 (stereo not given) | 43%
15 | Fc1ccc(C2=NN(c3ccccc3)C(c3cn(-c4ccccc4)nc3-c3ccc(F)cc3)C2)cc1 (stereo not given) | 41%
